One data set concerns Pf (3D7). Briefly: Plasmodium falciparum screening. In kind it is cell-based. An outline of the steps:
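Asexual intraerythrocytic P. falciparum 3D7 grown in expired human transfusion red cells. EC50 is reported with its 95% confidence interval, and n is the number of screening replicates.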

The subject of a further data set is HepG2. Briefly: mammalian cell growth inhibition assay. The settings on record: Homo sapiens, HepG2, read-out: EC50 HepG2, mammalian cell counter-screen. Type of data set: cell-based. The procedure, abridged:
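HepG2 counter-screen values are EC50s, each with its number of screening replicates (n) and a 95% confidence interval.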

Data set [1] can be described thus: mouse microsomal clearance. In kind it is in vitro ADME. The settings on record: mouse liver microsomes. The procedure, abridged:
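Intrinsic clearance is measured in mouse liver microsomes and expressed as mL min−1 (g liver)−1.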

Several values for one entry are separate records, joined by “and”; a condition that tells them apart may be missing. Identical values can stand only once.

For orientation: EC50 means the concentration giving half of the maximal effect.

On to `Cc1ccc(NC(C)(C)C(=O)Nc2ccc(F)c(Cl)c2)cc1S(=O)(=O)N1CCOCC1` [Compound 28, N-(3-chloro-4-fluorophenyl)-2-methyl-2-{[4-methyl-3-(morpholinosulfonyl)phenyl]amino}propanamide], for which, in the data set with Pf (3D7) (Pf (3D7)), the “improvement in antimalarial potency relative to compound 1” value was ~20 fold and > 10 fold. The EC50 in the data set on Pf (3D7) (Plasmodium falciparum, 3D7, read-out: EC50 Pf (3D7)) was 7 nM; with HepG2 it was greater than 25000 nM. The “Mouse microsomal CLint” value in data set [1] is given as > 50 mL min^−1 (g liver)^−1.

Source of the values: PMC6899483 (ChemMedChem, 2019).
